Source: ChEMBL document CHEMBL1142636 (2000)
Active and inactive are the calls of the source.

Legend:
Type in all cases: functional
[1] = system: Hs-578T; test: Growth inhibition of human HS578T cells
[2] = system: MDA-MB-231; test: Growth inhibition of human MDA-MB-231 cells
[3] = system: MCF7; test: Growth inhibition of human MCF7 cells
[4] = system: DU-145; test: Growth inhibition of human DU145 cells
[5] = system: PC-3; test: Growth inhibition of human PC3 cells
[6] = system: UO-31; test: Growth inhibition of human UO31 cells
How it was run: (§1)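 Tested at the NCI in its human disease-oriented in vitro screen of 60 tumour cell lines, following the Monks et al. methods. Activity is expressed as GI50, given as log molar values.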

[7] = system: TK-10; test: Growth inhibition of human TK10 cells; how it was run: as §1
[8] = system: SN12C; test: Growth inhibition of human SN12C cells; how it was run: as §1
[9] = system: RXF 393; test: Growth inhibition of human […] cells
[10] = system: CAKI-1; test: Growth inhibition of human CAKI1 cells
[11] = system: ACHN; test: Growth inhibition of human ACHN cells
[12] = system: A498; test: Growth inhibition of human A498 cells
[13] = system: 786-0; test: Growth inhibition of human 786-0 cells
[14] = system: SK-OV-3; test: Growth inhibition of human SK-OV-3 cells; how it was run: as §1
[15] = system: OVACR8; test: Growth inhibition of human OVACR8 cells
[16] = system: OVACR5; test: Growth inhibition of human OVACR5 cells
[17] = system: OVACR4; test: Growth inhibition of human OVACR4 cells
[18] = system: OVACR3; test: Growth inhibition of human […] cells
[19] = system: IGROV-1; test: Growth inhibition of human IGROV1 cells
[20] = system: UACC-62; test: Growth inhibition of human UACC62 cells; how it was run: as §1
[21] = system: UACC-257; test: Growth inhibition of human UACC257 cells; how it was run: as §1
[22] = system: SK-MEL-5; test: Growth inhibition of human SK-MEL-5 cells; how it was run: as §1
[23] = system: SK-MEL-28; test: Growth inhibition of human SK-MEL-28 cells; how it was run: as §1
[24] = system: SK-MEL-2; test: Growth inhibition of human SK-MEL-2 cells; how it was run: as §1
[25] = system: M19-MEL; test: Growth inhibition of human M19-MEL cells
[26] = system: M14; test: Growth inhibition of human M14 cells
[27] = system: Malme-3M; test: Growth inhibition of human MALME-3M cells
[28] = system: LOX IMVI; test: Growth inhibition of human LOX IMVI cells
[29] = system: XF498; test: Growth inhibition of human XF498 cells; how it was run: as §1
[30] = system: U-251; test: Growth inhibition of human U251 cells; how it was run: as §1
[31] = system: SNB-75; test: Growth inhibition of human SNB75 cells; how it was run: as §1
[32] = system: SNB-19; test: Growth inhibition of human SNB19 cells; how it was run: as §1
[33] = system: SF-539; test: Growth inhibition of human SF539 cells; how it was run: as §1
[34] = system: SF-295; test: Growth inhibition of human SF295 cells; how it was run: as §1
[35] = system: SF-268; test: Growth inhibition of human SF268 cells; how it was run: as §1
[36] = system: SW-620; test: Growth inhibition of human SW620 cells; how it was run: as §1
[37] = system: KM-20L2; test: Growth inhibition of human KM20L2 cells
[38] = system: KM12; test: Growth inhibition of human KM12 cells
[39] = system: HT-29; test: Growth inhibition of human HT29 cells
[40] = system: HCT-15; test: Growth inhibition of human HCT15 cells
[41] = system: HCT-116; test: Growth inhibition of human HCT116 cells
[42] = system: HCC 2998; test: Growth inhibition of human HCC2998 cells
[43] = system: DLD-1; test: Growth inhibition of human DLD1 cells
[44] = system: COLO 205; test: Growth inhibition of human COLO205 cells
[45] = system: DMS-273; test: Growth inhibition of human DMS273 cells
[46] = system: DMS144; test: Growth inhibition of human DMS144 cells
[47] = system: LXFL 529; test: Growth inhibition of human LXFL529 cells
[48] = system: NCI-H522; test: Growth inhibition of human NCI-H522 cells
[49] = system: NCI-H460; test: Growth inhibition of human NCI-H460 cells
[50] = system: NCI-H322M; test: Growth inhibition of human NCI-H322M cells
[51] = system: NCI-H23; test: Growth inhibition of human NCI-H23 cells
[52] = system: NCI-H226; test: Growth inhibition of human NCI-H226 cells
[53] = system: HOP-92; test: Growth inhibition of human HOP92 cells
[54] = system: HOP-62; test: Growth inhibition of human HOP62 cells
[55] = system: HOP-18; test: Growth inhibition of human HOP18 cells
[56] = system: EKVX; test: Growth inhibition of human EKVX cells
[57] = system: A549; test: Growth inhibition of human A549 cells
[58] = system: SR; test: Growth inhibition of human SR cells; how it was run: as §1
[59] = system: RPMI8266; test: Growth inhibition of human RPMI8266 cells
[60] = system: MOLT-4; test: Growth inhibition of human MOLT4 cells
[61] = system: K562; test: Growth inhibition of human K562 cells
[62] = system: HL-60(TB); test: Growth inhibition of human HL60(TB) cells
[63] = system: CCRF-CEM; test: Growth inhibition of human CCRF-CEM cells
[64] = system: MDA-MB-435; test: Growth inhibition of human MDA-MB-435 cells
[65] = system: MDA-N; test: Growth inhibition of human MDA-N cells
[66] = system: BT-549; test: Growth inhibition of human BT549 cells
[67] = system: T47D; test: Growth inhibition of human T47D cells; how it was run: as §1
[68] = system: NCI/ADR-RES; test: Growth inhibition of human MCF7/ADR-RES cells

Measured: Activity

Cc1cc2c([nH]c3ccccc32)c2c1OC(C)(C)[C@H]1[C@H]3CC(C)(C)Oc4c(C)cc5c6ccccc6n(c5c43)[C@@H]21
inactive: all assays above

COc1cc(Cn2c3ccccc3c3cc(C)c4c(c32)C=CC(C)(CCC=C(C)C)O4)cc2c1[nH]c1ccccc12 (stereo unspecified)
inactive: all assays above
